Data set [1] has as its target 3-phosphoinositide-dependent protein kinase 1 (PDPK1) (Homo sapiens) (UniProt O15530). In words: Inhibition of PDK1 at 10 uM.
Data set [2] concerns the target Cyclin-dependent kinase 2/cyclin A (Homo sapiens) (UniProt P24941+P20248+P78396). Nature of the data set: Inhibition of CDK2/cyclinA at 10 uM. The format is protein-complex assay.
In data set [3] the target is Tyrosine-protein kinase SYK (Homo sapiens) (UniProt P43405). In words: Inhibition of Syk at 10 uM.
Another data set relates to COLO 205. Nature of the data set: Cytotoxicity against human COLO205 cells expressing b-Raf V600E mutant after 72 hrs by MTS assay. The format is functional, cell-based. The note with it: COLO 205, 72 h. Summed up: (§1)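 Human BRAF(V600E) line seeded at 3000–10,000 cells per 96 well, allowed 16 h at 37 °C in humidified 5% CO2. Then exposed 72 h to an eleven-point compound dilution in duplicate. NADH measured by MTS tetrazolium conversion, read at OD 490 nm. EC50 taken from compound concentration vs total NADH.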

Data set [4] addresses Angiopoietin-1 receptor (Homo sapiens) (UniProt Q02763). Nature of the data set: Inhibition of Tie2 at 10 uM.
In data set [5] the target is Glycogen synthase kinase-3 beta (Homo sapiens) (UniProt P49841). Nature of the data set: Inhibition of GSK3-beta at 10 uM.
The test system of another data set is A-375. Nature of the data set: Cytotoxicity against human A375 cells expressing b-Raf V600E mutant after 72 hrs by MTS assay. The following applies: A-375, 72 h. Format: functional, cell-based. Summed up:
as §1

In data set [6] the target is Serine/threonine-protein kinase PLK3 (Homo sapiens) (UniProt Q9H4B4). Nature of the data set: Inhibition of PLK3 at 10 uM.
The target of data set [7] is Dual specificity mitogen-activated protein kinase kinase 1 (Homo sapiens, UniProt Q02750). Nature of the data set: Inhibition of MEK1 by cascade assay method. Summed up: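 Cascade format, compounds serially diluted in DMSO, then in 50 mM HEPES pH 7.3, 10 mM NaCl, 10 mM MgCl2, 0.01% Brij35, 1 mM DTT. Reaction started with 1 nM MEK1 and 400 µM ATP (also run at 10 µM). Product read by IMAP fluorescence polarization. IC50 fitted with standard models.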

Data set [8] addresses Platelet-derived growth factor receptor beta (Homo sapiens) (UniProt P09619). Nature of the data set: Inhibition of PDGFRbeta at 10 uM.
Data set [9] has as its target Protein kinase C alpha type (Homo sapiens) (UniProt P17252). In words: Inhibition of PKCalpha at 10 uM.
The target of data set [10] is Hepatocyte growth factor receptor (Homo sapiens) (UniProt P08581). Nature of the data set: Inhibition of c-Met at 10 uM.
The target of data set [11] is Insulin receptor (Homo sapiens) (UniProt P06213). Nature of the data set: Inhibition of insulin receptor at 10 uM.
For data set [12], the target named is Calcium/calmodulin-dependent protein kinase type 1D (Homo sapiens) (UniProt Q8IU85). In words: Inhibition of CamK1delta at 10 uM.
Data set [13] concerns the target T1, Tyrosine-protein kinase JAK3 (Homo sapiens) (UniProt P52333).
T1 sequence (whole entry): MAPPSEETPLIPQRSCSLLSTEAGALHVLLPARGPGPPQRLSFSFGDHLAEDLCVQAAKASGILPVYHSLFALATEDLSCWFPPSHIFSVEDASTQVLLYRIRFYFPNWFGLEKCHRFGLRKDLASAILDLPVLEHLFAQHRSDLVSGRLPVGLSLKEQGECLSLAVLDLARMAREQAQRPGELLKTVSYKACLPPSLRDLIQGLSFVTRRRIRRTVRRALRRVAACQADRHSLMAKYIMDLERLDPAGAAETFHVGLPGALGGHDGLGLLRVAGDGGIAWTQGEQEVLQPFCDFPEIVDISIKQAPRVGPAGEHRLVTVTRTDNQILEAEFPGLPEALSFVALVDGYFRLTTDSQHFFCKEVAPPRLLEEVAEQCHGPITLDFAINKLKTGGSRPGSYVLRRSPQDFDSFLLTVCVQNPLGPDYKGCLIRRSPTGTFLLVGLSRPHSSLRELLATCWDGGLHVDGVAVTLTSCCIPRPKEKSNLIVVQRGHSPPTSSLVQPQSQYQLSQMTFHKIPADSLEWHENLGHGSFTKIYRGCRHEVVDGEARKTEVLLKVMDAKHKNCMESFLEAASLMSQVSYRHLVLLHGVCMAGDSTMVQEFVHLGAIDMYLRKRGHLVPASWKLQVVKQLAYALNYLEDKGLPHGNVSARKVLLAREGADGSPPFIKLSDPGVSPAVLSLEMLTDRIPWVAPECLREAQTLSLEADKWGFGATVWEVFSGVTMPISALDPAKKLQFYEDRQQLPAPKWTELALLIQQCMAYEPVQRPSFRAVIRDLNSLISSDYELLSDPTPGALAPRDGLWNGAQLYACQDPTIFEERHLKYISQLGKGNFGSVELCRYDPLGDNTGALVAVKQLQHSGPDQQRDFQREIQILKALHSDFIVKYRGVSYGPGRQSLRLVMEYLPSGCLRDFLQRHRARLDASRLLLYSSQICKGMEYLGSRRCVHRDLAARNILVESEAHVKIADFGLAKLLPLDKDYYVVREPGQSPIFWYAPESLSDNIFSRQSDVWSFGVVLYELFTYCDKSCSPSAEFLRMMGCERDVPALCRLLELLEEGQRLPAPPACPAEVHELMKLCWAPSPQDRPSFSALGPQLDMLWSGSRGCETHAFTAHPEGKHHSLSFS
Nature of the data set: Inhibition of JAK3 at 10 uM.

Data set [14] addresses Epidermal growth factor receptor (Homo sapiens) (UniProt P00533). Nature of the data set: Inhibition of EGFR at 10 uM.
In data set [15] the target is Mitogen-activated protein kinase 14 (Homo sapiens) (UniProt Q16539). In words: Inhibition of P38alpha at 10 uM.
Data set [16] addresses Tyrosine-protein kinase ABL1 (Homo sapiens) (UniProt P00519). Nature of the data set: Inhibition of Abl1 at 10 uM.
Data set [17] in a line: Half life in human liver microsomes. Format: ADME, Microsome.
The target of data set [18] is RAF proto-oncogene serine/threonine-protein kinase (Homo sapiens) (UniProt P04049). Nature of the data set: Inhibition of c-RAF at 10 uM.
Data set [19] deals with RAC-gamma serine/threonine-protein kinase (Homo sapiens) (UniProt Q9Y243). In words: Inhibition of AKT3 at 10 uM.
Data set [20] concerns the target Proto-oncogene tyrosine-protein kinase Src (Homo sapiens) (UniProt P12931). Nature of the data set: Inhibition of c-SRC at 10 uM.
Data set [21] can be described thus: Half life in rat liver microsomes. The format is ADME, Microsome.

Calls of active or inactive are those of the source. The rule behind the calls is not given here.

Dual specificity mitogen-activated protein kinase kinase 1, sequence (Q02750 whole entry): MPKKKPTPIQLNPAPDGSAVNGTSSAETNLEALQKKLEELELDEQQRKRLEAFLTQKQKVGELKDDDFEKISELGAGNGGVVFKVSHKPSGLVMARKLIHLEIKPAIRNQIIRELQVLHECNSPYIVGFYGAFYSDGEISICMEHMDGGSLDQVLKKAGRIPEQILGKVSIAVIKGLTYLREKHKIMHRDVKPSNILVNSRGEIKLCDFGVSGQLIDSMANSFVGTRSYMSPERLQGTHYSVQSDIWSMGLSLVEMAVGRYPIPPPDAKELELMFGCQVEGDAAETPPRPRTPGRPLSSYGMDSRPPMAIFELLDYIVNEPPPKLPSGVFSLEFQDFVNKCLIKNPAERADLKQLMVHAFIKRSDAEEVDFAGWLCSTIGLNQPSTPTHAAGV
Calcium/calmodulin-dependent protein kinase type 1D (Homo sapiens), sequence (Q8IU85 whole entry, looked up): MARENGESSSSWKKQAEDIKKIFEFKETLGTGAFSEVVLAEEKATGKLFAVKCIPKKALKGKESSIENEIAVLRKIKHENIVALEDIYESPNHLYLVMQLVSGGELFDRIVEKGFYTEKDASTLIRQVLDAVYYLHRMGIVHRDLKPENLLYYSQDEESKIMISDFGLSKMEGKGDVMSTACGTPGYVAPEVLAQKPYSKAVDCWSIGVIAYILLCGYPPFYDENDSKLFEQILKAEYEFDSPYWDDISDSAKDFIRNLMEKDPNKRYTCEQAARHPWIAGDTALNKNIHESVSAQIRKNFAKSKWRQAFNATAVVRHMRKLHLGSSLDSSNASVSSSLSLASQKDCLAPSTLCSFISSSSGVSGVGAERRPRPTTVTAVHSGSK
Tyrosine-protein kinase ABL1 (Homo sapiens), sequence (P00519 whole entry): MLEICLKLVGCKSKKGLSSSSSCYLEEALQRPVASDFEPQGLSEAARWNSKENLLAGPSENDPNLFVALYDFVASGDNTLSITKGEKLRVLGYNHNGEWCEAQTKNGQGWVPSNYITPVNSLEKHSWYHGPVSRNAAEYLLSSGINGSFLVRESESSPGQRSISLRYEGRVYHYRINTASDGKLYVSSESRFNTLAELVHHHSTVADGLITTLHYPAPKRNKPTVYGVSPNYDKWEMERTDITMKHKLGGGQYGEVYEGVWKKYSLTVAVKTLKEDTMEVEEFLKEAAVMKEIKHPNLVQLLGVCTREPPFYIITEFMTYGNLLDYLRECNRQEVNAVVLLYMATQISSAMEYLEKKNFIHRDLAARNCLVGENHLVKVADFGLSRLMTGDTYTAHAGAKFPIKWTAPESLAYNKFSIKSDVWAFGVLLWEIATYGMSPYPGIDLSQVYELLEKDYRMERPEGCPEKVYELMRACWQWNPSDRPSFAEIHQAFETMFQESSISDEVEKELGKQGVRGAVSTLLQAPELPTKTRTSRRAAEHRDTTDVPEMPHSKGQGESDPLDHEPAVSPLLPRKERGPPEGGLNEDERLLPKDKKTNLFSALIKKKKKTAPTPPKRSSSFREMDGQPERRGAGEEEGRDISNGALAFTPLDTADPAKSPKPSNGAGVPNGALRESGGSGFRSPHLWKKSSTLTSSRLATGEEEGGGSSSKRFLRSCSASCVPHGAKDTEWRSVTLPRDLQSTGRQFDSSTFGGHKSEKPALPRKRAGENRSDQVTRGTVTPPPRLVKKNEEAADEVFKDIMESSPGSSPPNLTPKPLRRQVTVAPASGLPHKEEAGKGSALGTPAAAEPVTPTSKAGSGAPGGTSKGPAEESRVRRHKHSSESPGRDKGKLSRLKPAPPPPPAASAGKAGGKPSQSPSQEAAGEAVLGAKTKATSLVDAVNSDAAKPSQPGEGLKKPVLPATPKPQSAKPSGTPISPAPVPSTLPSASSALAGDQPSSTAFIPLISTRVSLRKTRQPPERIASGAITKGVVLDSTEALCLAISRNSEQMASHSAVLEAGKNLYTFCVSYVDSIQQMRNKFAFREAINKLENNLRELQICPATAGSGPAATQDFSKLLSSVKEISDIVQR
Proto-oncogene tyrosine-protein kinase Src (Homo sapiens), sequence (P12931 2-536 limits assumed): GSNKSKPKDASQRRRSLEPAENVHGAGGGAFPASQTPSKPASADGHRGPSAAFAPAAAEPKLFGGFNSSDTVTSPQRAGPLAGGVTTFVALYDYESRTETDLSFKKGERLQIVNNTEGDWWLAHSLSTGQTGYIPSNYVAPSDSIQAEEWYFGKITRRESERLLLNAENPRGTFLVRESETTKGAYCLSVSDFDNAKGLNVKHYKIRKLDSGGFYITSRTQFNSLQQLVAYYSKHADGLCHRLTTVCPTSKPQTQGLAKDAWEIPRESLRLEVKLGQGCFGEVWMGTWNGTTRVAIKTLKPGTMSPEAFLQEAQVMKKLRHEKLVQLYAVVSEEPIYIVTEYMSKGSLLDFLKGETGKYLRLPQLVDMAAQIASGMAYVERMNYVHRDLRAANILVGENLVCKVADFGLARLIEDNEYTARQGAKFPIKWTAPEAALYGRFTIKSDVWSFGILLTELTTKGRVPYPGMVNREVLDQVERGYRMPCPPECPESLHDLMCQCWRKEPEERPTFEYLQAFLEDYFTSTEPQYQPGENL
Serine/threonine-protein kinase PLK3 (Homo sapiens), sequence (Q9H4B4 whole entry, looked up): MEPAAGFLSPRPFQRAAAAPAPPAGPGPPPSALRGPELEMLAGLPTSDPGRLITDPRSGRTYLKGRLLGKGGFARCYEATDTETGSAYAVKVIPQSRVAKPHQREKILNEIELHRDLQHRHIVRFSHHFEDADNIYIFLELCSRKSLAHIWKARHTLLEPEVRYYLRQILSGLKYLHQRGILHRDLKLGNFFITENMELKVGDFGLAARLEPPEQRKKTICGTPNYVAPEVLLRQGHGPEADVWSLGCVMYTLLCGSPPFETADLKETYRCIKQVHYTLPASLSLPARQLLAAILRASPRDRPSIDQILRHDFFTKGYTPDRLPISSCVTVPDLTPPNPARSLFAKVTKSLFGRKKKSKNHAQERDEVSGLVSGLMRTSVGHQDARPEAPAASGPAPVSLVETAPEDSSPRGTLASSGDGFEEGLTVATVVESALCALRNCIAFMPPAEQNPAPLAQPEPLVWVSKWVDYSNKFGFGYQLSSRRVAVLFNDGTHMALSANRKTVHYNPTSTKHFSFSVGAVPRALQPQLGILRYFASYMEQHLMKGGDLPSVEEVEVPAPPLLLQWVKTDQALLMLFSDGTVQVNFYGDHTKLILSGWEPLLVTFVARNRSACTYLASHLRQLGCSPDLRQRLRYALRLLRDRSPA
RAC-gamma serine/threonine-protein kinase (Homo sapiens), sequence (Q9Y243 whole entry): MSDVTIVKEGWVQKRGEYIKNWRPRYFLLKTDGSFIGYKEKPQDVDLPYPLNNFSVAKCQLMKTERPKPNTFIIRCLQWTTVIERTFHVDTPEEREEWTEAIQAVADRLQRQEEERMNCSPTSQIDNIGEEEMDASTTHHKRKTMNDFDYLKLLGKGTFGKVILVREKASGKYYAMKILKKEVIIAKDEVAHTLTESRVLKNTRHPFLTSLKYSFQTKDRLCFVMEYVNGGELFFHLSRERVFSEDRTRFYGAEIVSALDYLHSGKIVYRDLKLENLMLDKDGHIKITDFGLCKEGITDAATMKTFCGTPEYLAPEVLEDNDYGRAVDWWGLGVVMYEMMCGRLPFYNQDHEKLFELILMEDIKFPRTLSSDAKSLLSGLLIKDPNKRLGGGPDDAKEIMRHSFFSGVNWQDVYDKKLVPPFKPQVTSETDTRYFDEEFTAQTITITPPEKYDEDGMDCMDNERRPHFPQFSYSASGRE
Glycogen synthase kinase-3 beta (Homo sapiens), sequence (P49841 whole entry, looked up): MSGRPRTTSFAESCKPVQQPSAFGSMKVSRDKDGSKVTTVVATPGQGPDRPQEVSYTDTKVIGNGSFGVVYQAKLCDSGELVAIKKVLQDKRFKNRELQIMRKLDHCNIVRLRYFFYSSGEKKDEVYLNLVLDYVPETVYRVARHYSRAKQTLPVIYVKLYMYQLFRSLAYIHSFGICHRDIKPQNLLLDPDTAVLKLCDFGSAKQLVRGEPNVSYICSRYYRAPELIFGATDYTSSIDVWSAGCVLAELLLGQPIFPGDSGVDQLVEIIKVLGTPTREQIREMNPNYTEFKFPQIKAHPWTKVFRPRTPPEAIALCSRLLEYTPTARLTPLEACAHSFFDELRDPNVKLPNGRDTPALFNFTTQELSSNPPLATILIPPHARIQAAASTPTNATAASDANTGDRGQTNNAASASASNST
Mitogen-activated protein kinase 14 (Homo sapiens), sequence (Q16539 whole entry): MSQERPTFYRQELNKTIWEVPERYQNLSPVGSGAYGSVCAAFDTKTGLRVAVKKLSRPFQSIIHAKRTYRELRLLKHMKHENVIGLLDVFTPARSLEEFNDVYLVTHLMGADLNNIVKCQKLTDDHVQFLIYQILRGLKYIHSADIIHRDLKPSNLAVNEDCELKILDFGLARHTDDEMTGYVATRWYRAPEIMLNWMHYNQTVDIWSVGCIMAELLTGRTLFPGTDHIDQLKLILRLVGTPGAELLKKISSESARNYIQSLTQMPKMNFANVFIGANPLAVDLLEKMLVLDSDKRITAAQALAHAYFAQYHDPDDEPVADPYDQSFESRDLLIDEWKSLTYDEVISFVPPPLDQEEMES

Take `CC(=O)c1cc(C(=O)N2CC[C@@H](O)C2)c(Nc2ccc(I)cc2F)n1C`: the inhibition result in [1], in data set [2], in [3], in data set [4], in [5] and in [6] was “inactive” throughout. The inhibition result in data set [8], in data set [9], in [10], in data set [11], in data set [12] and in data set [13] was “inactive” throughout. Moreover, the inhibition result in [14], in data set [15], in [16], in [18], in [19] and in data set [20] was “inactive” each time. Moreover, the results for the EC50 in the data set with COLO 205 and in the data set on A-375 were 0.084 µM and 0.127 µM, respectively. In data set [7], the IC50 was determined as 0.013 µM. Besides, the values for the half-life in data set [17] and in data set [21] were 14 min and 9 min, respectively.
With `CC(=O)c1cc(C(=O)N2CC(N)C2)c(Nc2ccc(I)cc2F)n1C`, the inhibition result in data set [1], in data set [2], in [3], in [4], in data set [5] and in [6] was “inactive” in each case. In addition, the inhibition entry in [8], in [9], in [10], in data set [11], in [12] and in data set [13] was “inactive” in each case. The inhibition result in [14], in [15], in [16], in [18], in data set [19] and in data set [20] was “inactive” each time. Besides, the EC50 is 0.037 µM in the data set with COLO 205 and 0.039 µM with A-375. In [7], this molecule showed an IC50 of 0.007 µM. The figures for the half-life in data set [17] and in [21] were 55 min and 64 min, respectively.
`CC(=O)n1cc(C(=O)NOCCO)c(Nc2ccc(I)cc2F)c1C` returned an EC50 in the data set on COLO 205 of 10 µM. Besides, the IC50 in [7] was 0.02 µM. For the same molecule, the values for the half-life in data set [17] and in [21] were 8 min and 2 min, respectively.
With `CC(=O)c1cc(C(=O)NOC(CO)CO)c(Nc2ccc(I)cc2F)n1C`, the values for the EC50 in the data set with COLO 205 and in the data set on A-375 were 0.02 µM and 0.033 µM, respectively. In data set [7], this molecule showed an IC50 of 0.019 µM. The half-life came to 90 min in data set [17] and 16 min in [21].
On the same counts, the results for `CC(=O)c1c(Cl)c(C(=O)NOC[C@@H](O)CO)c(Nc2ccc(I)cc2F)n1C` are 0.018 µM, 0.029 µM, 0.013 µM, 38 min and 30 min.
Consider `CC(=O)c1cc(C(=O)NCCCO)c(Nc2ccc(I)cc2F)n1C`, for which the EC50 with COLO 205 turned out to be 0.128 µM; in the data set on A-375, 0.313 µM. Besides, in data set [7], the IC50 stood at 0.09 µM. Further, the half-life in data set [17] is 95 min; in data set [21], 10 min.
Take `CC(=O)c1cc(C(=O)O)c(Nc2ccc(I)cc2F)n1C`: the EC50 in the data set on COLO 205 was determined as 7.1 µM; in the data set with A-375, 2.65 µM. This molecule also returned an IC50 in data set [7] of 0.042 µM. The half-life was 123 min in [17] and 7 min in [21].
As for `CC(=O)c1cc(C(=O)NOCCCO)c(Nc2ccc(I)cc2F)n1C`, the EC50 was 0.104 µM with COLO 205 and 0.176 µM in the data set on A-375. The molecule further had an IC50 in data set [7] of 0.046 µM. Also, the half-life in data set [17] amounted to 43 min; in [21], 13 min.
With `CC(=O)n1cc(Nc2ccc(I)cc2F)c(C(=O)O)c1`, in the data set on COLO 205, the EC50 is > 50 µM. In addition, the IC50 in [7] turned out to be 0.22 µM. Further, the half-life in [17] came out at 29 min; in [21], 20 min.
Turning to `CC(=O)c1c(F)c(C(=O)NOC[C@H](O)CO)c(Nc2ccc(I)cc2F)n1C`, the figures for the EC50 with COLO 205 and with A-375 were 0.045 µM and 0.072 µM, respectively. In addition, in data set [7], the IC50 was found to be 0.029 µM. For the same molecule, the half-life in data set [17] is 107 min; in data set [21], 28 min.
Regarding `CC(=O)n1cc(C(=O)O)c(Nc2ccc(I)cc2F)c1C`, it took 21 µM to reach a half-maximal effect in the data set on COLO 205 (EC50). Moreover, in data set [7], the IC50 was found to be 0.072 µM. Besides, the half-life turned out to be 29 min in data set [17] and 21 min in data set [21].
Take `CC(=O)c1cc(C(=O)NOC[C@@H](O)CO)c(Nc2ccc(I)cc2F)n1C`: the EC50 in the data set with COLO 205 is 0.011 µM; in the data set on A-375, 0.017 µM. In data set [7], this molecule gave an IC50 of 0.011 µM. The half-life in [17] amounted to 150 min; in [21] it was 68 min.
As for `CC(=O)c1c(F)c(C(=O)NOC[C@@H](O)CO)c(Nc2ccc(I)cc2F)n1C`, the figures for the EC50 in the data set with COLO 205 and in the data set with A-375 were 0.058 µM and 0.048 µM, respectively. The same molecule had an IC50 in [7] of 0.019 µM. Moreover, the half-life stood at 115 min in data set [17] and 49 min in [21].
Consider `CC(=O)c1c(Cl)c(C(=O)NOCCO)c(Nc2ccc(I)cc2F)n1C`, for which the EC50 amounted to 0.007 µM with COLO 205 and 0.028 µM with A-375. Besides, half-maximal inhibition in data set [7] (IC50) required 0.018 µM. In addition, the half-life in data set [17] amounted to 7 min; in data set [21], 6 min.
`CC(=O)n1cc(Nc2ccc(I)cc2F)c(C(=O)NOCCO)c1` yielded an EC50 in the data set on COLO 205 of 3.1 µM. Further, the IC50 in data set [7] is 0.011 µM. Also, the half-life in [17] was 3 min; in [21], 6 min.

(Values after ChEMBL document CHEMBL1177801, “Structure-based design and synthesis of pyrrole derivatives as MEK inhibitors” (Bioorg Med Chem Lett, 2010).)
